According to ChEMBL document CHEMBL4118153, “Exploiting polarity and chirality to probe the Hsp90 C-terminus” (Bioorg Med Chem, 2018):
Active and inactive are the calls of the source. The rule behind the calls is not given here.

Key:
Heat shock protein HSP90 [1] = target: T1, Heat shock protein HSP90 (Homo sapiens, UniProt P07900+P08238); assay: Inhibition of Hsp90 C-terminal domain in human MCF7 cells assessed as induction of Her2 degradation at 0.5 to 5 fold antiproliferative EC50 after 24 hrs by Western blot analysis; assay type: cell-based
Summary of the method: (§1)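 MCF-7 cells, cultured as for proliferation, were treated for 24 h with compound in DMSO (1% final) or DMSO vehicle. Cells were harvested in cold PBS and lysed on ice for 1 h in RIPA with 1 mM PMSF, 2 mM orthovanadate and protease inhibitors. Lysates were cleared at 14000g, quantified by BCA, and 20 μg protein was run reducing, blotted to nitrocellulose and probed with specific antibodies plus HRP secondary, with chemiluminescent detection.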

Heat shock protein HSP90 [2] = target: T1, Heat shock protein HSP90; assay: Inhibition of Hsp90 C-terminal domain in human MCF7 cells assessed as effect on heat shock response-induced Hsp90 level at 0.5 to 5 fold antiproliferative EC50 after 24 hrs by Western blot analysis; assay type: cell-based; conditions: mcf7, 24 h; summary of the method: as §1
Heat shock protein HSP90 [3] = target: T1, Heat shock protein HSP90; assay: Inhibition of Hsp90 C-terminal domain in human MCF7 cells assessed as induction of CDK6 degradation at 0.5 to 5 fold antiproliferative EC50 after 24 hrs by Western blot analysis; assay type: cell-based; summary of the method: as §1
Heat shock protein HSP90 [4] = target: T1, Heat shock protein HSP90; assay: Inhibition of Hsp90 C-terminal domain in human MCF7 cells assessed as induction of ERalpha degradation at 0.5 to 5 fold antiproliferative EC50 after 24 hrs by Western blot analysis; assay type: cell-based; summary of the method: as §1
Heat shock protein HSP90 [5] = target: T1, Heat shock protein HSP90; assay: Inhibition of Hsp90 C-terminal domain in human MCF7 cells assessed as effect on heat shock response-induced Hsp70 level at 0.5 to 5 fold antiproliferative EC50 after 24 hrs by Western blot analysis; assay type: cell-based; conditions: mcf7, 24 h; summary of the method: as §1
MCF7 = assay: Antiproliferative activity against human MCF7 cells after 72 hrs by MTS/PMS assay; assay type: functional, cell-based; conditions: MCF7, 72 h
Summary of the method: (§2)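 Cells were grown in 1:1 Advanced DMEM/F12 with non-essential amino acids, 2 mM L-glutamine, penicillin/streptomycin and 10% FBS at 37 °C, 5% CO2. They were seeded at 2000/well and left to attach overnight, then exposed to serial compound dilutions (1% DMSO final) for 72 h. Viable cells were read with an […] proliferation kit and normalized to 1% DMSO controls (100%). IC50 came from separate triplicate experiments.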

SK-BR-3 [6] = assay: Antiproliferative activity against human SKBR3 cells after 72 hrs by MTS/PMS assay; assay type: functional, cell-based; conditions: SK-BR-3, 72 h; summary of the method: as §2
SK-BR-3 [7] = assay: Antiproliferative activity against human SKBR3 cells; assay type: functional, cell-based; summary of the method: as §2

Question: How did the inhibition (Heat shock protein HSP90 [1]) turn out when `COc1cccc(-c2cc(C(=O)Nc3cc4ccc(O[C@H]5CC[C@H](N(C)C)CC5)c(C)c4oc3=O)ccc2OC)c1` was run?
Answer: Active

Question: And the “inhibition (INH)” value (Heat shock protein HSP90 [2])?
Answer: Not Active

Question: And the inhibition (Heat shock protein HSP90 [3])?
Answer: Active

Question: And the inhibition (Heat shock protein HSP90 [4])?
Answer: Active

Question: And the “inhibition (INH)” value (Heat shock protein HSP90 [5])?
Answer: Not Active

Question: Which results are given for `COCCN1CCCC(Oc2ccc3cc(NC(=O)c4ccc(OC)c(-c5cccc(OC)c5)c4)c(=O)oc3c2C)C1` (stereo not drawn)?
Answer: EC50 (MCF7): 13300 nM; EC50 (SK-BR-3 [6]): 7000 nM

Question: `COc1cccc(-c2cc(C(=O)Nc3cc4ccc(O[C@H]5CC[C@H](N)CC5)c(C)c4oc3=O)ccc2OC)c1` was tested. Which inhibition (Heat shock protein HSP90 [1]) did it give?
Answer: Active

Question: What about the “inhibition (INH)” value (Heat shock protein HSP90 [2]) of the same compound?
Answer: Not Active

Question: What about the inhibition (Heat shock protein HSP90 [3]) of the same compound?
Answer: Active

Question: What about the inhibition (Heat shock protein HSP90 [4]) of the same compound?
Answer: Active

Question: And the “inhibition (INH)” value (Heat shock protein HSP90 [5])?
Answer: Not Active

Question: Which EC50 (MCF7) does the source give for `COc1cccc(-c2cc(C(=O)Nc3cc4ccc(OC5CCCN(CCO)C5)c(C)c4oc3=O)ccc2OC)c1` (stereo not drawn) here?
Answer: 2660 nM

Question: And the EC50 (SK-BR-3 [6])?
Answer: 1700 nM

Question: `COc1cccc(-c2cc(C(=O)Nc3cc4ccc(O[C@H]5CC[C@@H](N)CC5)c(C)c4oc3=O)ccc2OC)c1` was tested. Which inhibition (Heat shock protein HSP90 [1]) did it give?
Answer: Active

Question: And the “inhibition (INH)” value (Heat shock protein HSP90 [2])?
Answer: Not Active

Question: What about the inhibition (Heat shock protein HSP90 [3]) of the same compound?
Answer: Active

Question: And the inhibition (Heat shock protein HSP90 [4])?
Answer: Active

Question: And the “inhibition (INH)” value (Heat shock protein HSP90 [5])?
Answer: Not Active

Question: For `COc1cccc(-c2cc(C(=O)N[C@H]3CC[C@H](c4ccc(OC5CCN(CCO)CC5)cc4)CC3)ccc2OC)c1`, which EC50 (MCF7) is on record?
Answer: 380 nM

Question: What about the EC50 (SK-BR-3 [6]) of the same compound?
Answer: 285 nM

Question: `COc1cccc(-c2cc(C(=O)N[C@H]3CC[C@H](c4ccc(OC5CCCN(CCO)C5)cc4)CC3)ccc2OC)c1` (stereo partly drawn) was tested. Which EC50 (MCF7) did it give?
Answer: 625 nM

Question: And the EC50 (SK-BR-3 [6])?
Answer: 450 nM

Question: `CO[C@@H]1[C@@H](OC(N)=O)[C@@H](O)[C@H](Oc2ccc3c(O)c(NC(=O)c4ccc(O)c(CC=C(C)C)c4)c(=O)oc3c2C)OC1(C)C` [NOVOBIOCIN] was tested. Which EC50 (SK-BR-3 [7]) did it give?
Answer: 700 µM

Question: With `COCCN1CCCC(Oc2ccc([C@H]3CC[C@H](NC(=O)c4ccc(OC)c(-c5cccc(OC)c5)c4)CC3)cc2)C1` (stereo partly drawn) as the compound, how does the EC50 (MCF7) read?
Answer: 3000 nM

Question: What about the EC50 (SK-BR-3 [6]) of the same compound?
Answer: 900 nM

Question: `COCCN1CCC(Oc2ccc3cc(NC(=O)c4ccc(OC)c(-c5cccc(OC)c5)c4)c(=O)oc3c2C)CC1` was tested. Which EC50 (MCF7) did it give?
Answer: 2100 nM

Question: And the EC50 (SK-BR-3 [6])?
Answer: 4000 nM

Question: What does the source list for `COCCN1CCC(Oc2ccc([C@H]3CC[C@H](NC(=O)c4ccc(OC)c(-c5cccc(OC)c5)c4)CC3)cc2)CC1`?
Answer: EC50 (MCF7): 520 nM; EC50 (SK-BR-3 [6]): 363 nM

Question: For `COc1cccc(-c2cc(C(=O)Nc3cc4ccc(OC5CCN(CCO)CC5)c(C)c4oc3=O)ccc2OC)c1`, which EC50 (MCF7) is on record?
Answer: 1900 nM

Question: And the EC50 (SK-BR-3 [6])?
Answer: 2100 nM

Question: Which EC50 (SK-BR-3 [7]) does the source give for `COc1cccc(-c2cc(C(=O)Nc3cc4ccc(O[C@@H]5OC(C)(C)[C@H](OC)[C@@H](O)[C@H]5O)c(C)c4oc3=O)ccc2OC)c1` here?
Answer: 7 µM
